Inconclusive results are not listed.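 Rule for the calls, unless noted: active = viability increase at or above a cutoff of the median across tested compounds plus 3 SD (cut at about 8.5% in these data, passing the limit was not always enough); inconclusive = some gains above the cutoff, reason not given; inactive = the rest.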
Legend:
[1] = OD615 S. cerevisiae growth inhibition, permissive medium, pilot counter-assay, permissive growth control for S. cerevisiae lifespan shortening project (AID 705;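 active = growth inhibition above 25% in both replicates, a cutoff set 3 SD above the mean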); conditions: OD615, 24 h, at 10 µM, active compounds read high
Outline: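 System – S. cerevisiae with engineered DeaD lifespan system · Buffer or medium – SC raffinose/galactose permissive medium · Schedule – cells pre-grown 4 h, then 24 h compound exposure, 30 °C humidified · Technique – culture turbidity as optical density at 615 nm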

[2] = Restrictive medium S. cerevisiae growth inhibition, OD615, pilot screen of yeast lifespan reduction project, restrictive growth control (AID 706;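 active = growth inhibition above a set limit, 3 SD over mean compound inhibition, in both replicates, cut at about 43% in these data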;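 note: modified DeaD lifespan yeast strain shifted to restrictive glucose medium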); conditions: OD615, 48 h, at 10 µM, active compounds read high
Outline: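 Material: engineered S. cerevisiae DeaD strain / Medium: glucose-based CSMM-D restrictive medium / Compound: single dose of 10 µM compound final, 0.25% DMSO / Timing: 4 h pre-incubation, 48 h exposure at 30 °C / Technique: OD615 absorbance reading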

[3] = viability gain of MRP-1-high H69AR cells under doxorubicin, pilot screen, MRP-1 activator project, CellTiter-Glo, duplicate (AID 807); conditions: H69AR viability with doxorubicin, CellTiter-Glo luminescence; at 10 µM; active compounds read high;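 note: compound pretreatment 18-22 h then 72 h combined with doxorubicin; 0% = doxorubicin alone and 100% = vehicle without doxorubicin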
[4] = growth suppression of beta-catenin knockout HCT116, pilot screen, human colon tumor cells (AID 823;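 active = cell viability at or below a set limit in both duplicate runs, the limit being the all-compound median minus 4 SD, cut at about 23% in these data, passing the limit was not always enough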;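 note: 0% = wells killed by 20 µM Hyamine and 100% = untreated DMSO cell wells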); conditions: CellTiter-Glo, 60 h, at 10 µM, active compounds read low
[5] = growth suppression of PTEN-deleted HCT116, pilot screen, cell-based, HCT116 clonal line, CellTiter-Glo (AID 824;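 active = viability at or below 27.92% in each of two runs, the all-compound median minus 4 SD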;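 note: 0% = 20 µM Hyamine control and 100% = vehicle cell control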); conditions: 60 h, at 10 µM, active compounds read low
[6] = inhibitors of the yeast RAM network, pilot screen, dse1pr::URA3 reporter, 5-FOA selection (AID 869;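 active = inhibition over a set limit, the all-compound mean plus 3 SD, in both replicate runs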;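 note: 0% = DMSO wells with no growth and 100% = 10 µM 1-NA-PP1 with full growth; RAM network block rescues cells from 5-FOA so hits raise OD615 growth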); conditions: S. cerevisiae dse1pr::URA3 5-FOA growth, OD615, 2 d; at 10 µM; active compounds read high; strain carries analog-sensitive mutant Cbk1 kinase
[7] = RAM signaling pathway blockade in yeast – S. cerevisiae, Pdr1DBD-CYC8 efflux-inhibited sensitized strain, primary screen (AID 1298;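 active = RAM network inhibition above 8.4% in each of two replicates, 3 SD over the compound average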;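 note: 0% = DMSO untreated cells without growth and 100% = 10 µM 1-NA-PP1 full growth; higher means more yeast growth rescued from 5-FOA killing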); conditions: S. cerevisiae cbk1-as DSE1-URA3 strain, 5-FOA growth OD615, 2 d; at 50 µM; active compounds read high

Oc1ccc(-c2nc3cnccn3c2Nc2ccc3c(c2)OCCO3)cc1
inactive: growth inhibition [1] 2% | growth inhibition [2] 6.18% | viability increase [3] -6.18% | viability [4] 83.7% | viability [5] 83.8% | inhibition [6] 1.58% | RAM network inhibition [7] 7.64%

Cc1cc(=O)oc(C)c1C(=O)N1CCc2c([nH]c3ccccc23)C1C(C)C (configuration not stated)
inactive: growth inhibition [1] 3.99% | growth inhibition [2] 3.98% | viability increase [3] -5% | viability [4] 94.9% | viability [5] 89.4% | inhibition [6] 1.1% | RAM network inhibition [7] 4.47%

COc1ccc(OC)c(NC(=O)c2ccc(CN3CCOCC3)cc2)c1
inactive: growth inhibition [1] 9.65% | growth inhibition [2] 0.145% | viability increase [3] 0.88% | viability [4] 104% | viability [5] 111% | inhibition [6] 1.52% | RAM network inhibition [7] 4.85%

C=CCn1c(SCC(=O)NCc2ccco2)nc2sc3c(c2c1=O)CCC3
inactive: growth inhibition [1] -1.65% | growth inhibition [2] 0.995% | viability increase [3] -4.9% | viability [4] 98.6% | viability [5] 92.6% | inhibition [6] 2.48% | RAM network inhibition [7] 1.5%

CN1CCN(Cc2nc3c(c(=O)n(C)c(=O)n3C)n2CCc2ccccc2)CC1
inactive: growth inhibition [1] -8.96% | growth inhibition [2] -4.14% | viability increase [3] -1.67% | viability [4] 92.8% | viability [5] 103% | inhibition [6] 0.895% | RAM network inhibition [7] 2.53%

COc1cc2c(cc1OC)C(C(=O)NC1CC1)C1c3ccccc3CCN1C2=O (configuration not stated)
inactive: growth inhibition [1] -17.8% | growth inhibition [2] -13.4% | viability increase [3] -1.28% | viability [4] 95.8% | viability [5] 97.3% | inhibition [6] 0.58% | RAM network inhibition [7] 0.1%

COc1ccc(S(=O)(=O)Cc2ccc(C(=O)N3CCCC3)o2)cc1
inactive: growth inhibition [1] 5.75% | growth inhibition [2] -2.15% | viability increase [3] -1.61% | viability [4] 96.7% | viability [5] 91% | inhibition [6] 1.11% | RAM network inhibition [7] 4.21%

CC(=O)N(Cc1ccco1)C1(C(=O)NC2CCCCC2)CCCCC1
inactive: growth inhibition [1] -10.7% | growth inhibition [2] -22.6% | viability increase [3] -2.47% | viability [4] 94.9% | viability [5] 94.5% | inhibition [6] 3.02% | RAM network inhibition [7] 1.51%

CCOc1ccc2[nH]cc(S(=O)(=O)c3ccc(F)cc3)c(=O)c2c1
inactive: growth inhibition [1] -4.64% | growth inhibition [2] -19.8% | viability increase [3] -0.98% | viability [4] 78.7% | viability [5] 87.2% | inhibition [6] 0.455% | RAM network inhibition [7] 2.36%

CCOc1ccc(NC(=O)CN2C(=O)COc3ccc(Cl)cc32)cc1
inactive: growth inhibition [1] -17% | growth inhibition [2] -12.8% | viability increase [3] 3.8% | viability [4] 97.4% | viability [5] 90.1% | inhibition [6] 2.06% | RAM network inhibition [7] 6.61%

Cc1ccc(N2C(=O)c3oc4ccccc4c(=O)c3C2c2cccnc2)nc1 (configuration not stated)
inactive: growth inhibition [1] -12.7% | growth inhibition [2] -4.26% | viability increase [3] 0.88% | viability [4] 99.3% | viability [5] 102% | inhibition [6] 1.04% | RAM network inhibition [7] 5.38%

Cc1ccc(S(=O)(=O)N2CCN(C(=O)CSc3nnc(C)s3)C2)cc1
inactive: growth inhibition [1] -14.3% | growth inhibition [2] -10.7% | viability increase [3] -1.75% | viability [4] 91.9% | viability [5] 87.3% | inhibition [6] 1.31% | RAM network inhibition [7] -0.22%

COC(=O)COC(=O)c1ccc(Oc2nc(OC)nc(N(C)C)n2)cc1
inactive: growth inhibition [1] -10.3% | growth inhibition [2] -13.7% | viability increase [3] 0.83% | viability [4] 103% | viability [5] 104% | inhibition [6] 1.35% | RAM network inhibition [7] 2.76%

NC(=O)c1ccsc1NC(=O)C1CC1
inactive: growth inhibition [1] -0.315% | growth inhibition [2] 0.175% | viability increase [3] -2.38% | viability [4] 103% | viability [5] 100% | inhibition [6] 1.22% | RAM network inhibition [7] 0.32%

Cc1c(NS(=O)(=O)CC23CCC(CC2=O)C3(C)C)c(=O)n(-c2ccccc2)n1C (configuration not stated)
inactive: growth inhibition [1] 5.19% | growth inhibition [2] -4.44% | viability increase [3] -2.6% | viability [4] 99.5% | viability [5] 96.4% | inhibition [6] 2.22% | RAM network inhibition [7] 3.5%

Cc1ccc(C)c(N2CCN(c3ncnc4c3cnn4-c3ccccc3)CC2)c1
inactive: growth inhibition [1] -11.6% | growth inhibition [2] -18.3% | viability increase [3] 2.4% | viability [4] 72.5% | viability [5] 68.6% | inhibition [6] 3.82% | RAM network inhibition [7] 7.43%

Cc1cccn2c(=O)c(C=NCc3ccco3)c(Nc3ccc(Cl)cc3)nc12
inactive: growth inhibition [1] -14.3% | growth inhibition [2] -2.91% | viability increase [3] -6.81% | viability [4] 79.7% | viability [5] 76.1% | inhibition [6] 1.09% | RAM network inhibition [7] 1.21%

O=C(Nc1ccccc1C(=O)N1CCOCC1)c1ccco1
inactive: growth inhibition [1] -6.66% | growth inhibition [2] -11.1% | viability increase [3] -0.74% | viability [4] 101% | viability [5] 105% | inhibition [6] 0.27% | RAM network inhibition [7] 2.67%

Cn1cnnc1SCCC(=O)Nc1ccccc1
inactive: growth inhibition [1] 6.46% | growth inhibition [2] 0.795% | viability increase [3] -1.01% | viability [4] 101% | viability [5] 99.5% | inhibition [6] 1.14% | RAM network inhibition [7] 2.5%

O=C(COC(=O)C(O)c1ccccc1)c1ccc2c(c1)OCCO2 (configuration not stated)
inactive: growth inhibition [1] -4.38% | growth inhibition [2] -9.29% | viability increase [3] -0.39% | viability [4] 97.1% | viability [5] 106% | inhibition [6] 1.27% | RAM network inhibition [7] 4.89%

COc1cc(C(=O)Nc2ccc(S(=O)(=O)N3CCCCC3C)cc2)cc(OC)c1OC (configuration not stated)
inactive: growth inhibition [1] -18.5% | growth inhibition [2] -16.6% | viability increase [3] -4.48% | viability [4] 69.9% | viability [5] 65.7% | inhibition [6] 1.7% | RAM network inhibition [7] 4.51%

O=C(Oc1c(Cl)cc(Cl)c2cccnc12)N1CCOCC1
inactive: growth inhibition [1] -1.54% | growth inhibition [2] 2.49% | viability increase [3] -2.13% | viability [4] 99.7% | viability [5] 95.3% | inhibition [6] 0.74% | RAM network inhibition [7] 0.25%

COc1cc2[nH]c(=O)n(CCCCCC(=O)N3CCN(c4ccccc4)CC3)c(=O)c2cc1OC
inactive: growth inhibition [1] -20.4% | growth inhibition [2] -2.1% | viability increase [3] -4.46% | viability [4] 58.5% | viability [5] 52.5% | inhibition [6] 1.25% | RAM network inhibition [7] 0.58%

Cc1csc(NC(=O)C2CCCN(S(=O)(=O)c3cccnc3)C2)n1 (configuration not stated)
inactive: growth inhibition [1] -7.25% | growth inhibition [2] 1.94% | viability increase [3] -0.73% | viability [4] 104% | viability [5] 101% | inhibition [6] 1.59% | RAM network inhibition [7] 4.94%

CCCC(=O)NCCCc1nc2ccccc2n1C
inactive: growth inhibition [1] -3.69% | growth inhibition [2] -0.54% | viability increase [3] -1.21% | viability [4] 97.1% | viability [5] 105% | inhibition [6] -0.03% | RAM network inhibition [7] 2.78%

Cc1ccc(C(=O)NCCCn2ccnc2)o1
inactive: growth inhibition [1] -1.7% | growth inhibition [2] -6.83% | viability increase [3] 0.23% | viability [4] 101% | viability [5] 97.8% | inhibition [6] -0.265% | RAM network inhibition [7] 3.73%

CC(C)CC(NC(=O)c1ccco1)C(=O)Nc1ccc2c(c1)OCCO2 (configuration not stated)
inactive: growth inhibition [1] 6.21% | growth inhibition [2] 1.03% | viability increase [3] -1.38% | viability [4] 104% | viability [5] 105% | inhibition [6] -0.32% | RAM network inhibition [7] 1.72%

Cn1cccc1Cc1nnc(SCC(=O)NC2CCCCC2)n1CCc1ccccc1
inactive: growth inhibition [1] 9.32% | growth inhibition [2] 23.6% | viability increase [3] -2.17% | viability [4] 79.6% | viability [5] 81.5% | inhibition [6] 1.58% | RAM network inhibition [7] 8.9%

O=S(=O)(NCCc1csc(-c2cccnc2)n1)c1cccs1
inactive: growth inhibition [1] 1.37% | growth inhibition [2] -2.33% | viability increase [3] -1.11% | viability [4] 104% | viability [5] 96.8% | inhibition [6] 1.42% | RAM network inhibition [7] 0.73%

COC(=O)c1ccc(C2c3c(oc4cc(C)c(C)cc4c3=O)C(=O)N2CCCN(C)C)cc1 (configuration not stated)
inactive: growth inhibition [1] -7.92% | growth inhibition [2] -7.88% | viability increase [3] -2.2% | viability [4] 93.8% | viability [5] 87.7% | inhibition [6] 0.34% | RAM network inhibition [7] 3.78%

CCOc1ccc(-n2c(SCc3ccc(C(=O)OC)o3)nc3c(c2=O)SCC3)cc1
inactive: growth inhibition [1] -21.2% | growth inhibition [2] -16.2% | viability increase [3] -2.41% | viability [4] 81.3% | viability [5] 72.7% | inhibition [6] 2.39% | RAM network inhibition [7] 6.94%

CCn1cc(S(=O)(=O)CC(=O)Nc2ccc(C)cc2)c2ccccc21
inactive: growth inhibition [1] 0.74% | growth inhibition [2] -4.11% | viability increase [3] -0.58% | viability [4] 92.7% | viability [5] 93% | inhibition [6] 1.61% | RAM network inhibition [7] 2.02%

O=C(CSc1nnc(Cc2cc(=O)[nH]c(=O)[nH]2)n1-c1ccccc1)N1CCCCC1
inactive: growth inhibition [1] -4.77% | growth inhibition [2] 5.95% | viability increase [3] -2.54% | viability [4] 99.7% | viability [5] 90.4% | inhibition [6] 1.02% | RAM network inhibition [7] -2.08%

CC(C)CCOC(=O)C1C2C=CC3(CN(Cc4cccs4)C(=O)C13)O2 (configuration not stated)
inactive: growth inhibition [1] -9.53% | growth inhibition [2] 2.99% | viability increase [3] -0.61% | viability [4] 94.3% | viability [5] 91.2% | inhibition [6] 0.305% | RAM network inhibition [7] 2.76%

COc1ccc(C2CCCN2C(=O)Nc2ccc(F)cc2)cc1OC (configuration not stated)
inactive: growth inhibition [1] -6.66% | growth inhibition [2] -5.24% | viability increase [3] 1.33% | viability [4] 98.8% | viability [5] 88.2% | inhibition [6] 2.6% | RAM network inhibition [7] 3.45%

Cc1ccccc1CN1CCNC(=O)C1CC(=O)O (configuration not stated)
inactive: growth inhibition [1] -13.2% | growth inhibition [2] -14.1% | viability increase [3] -3.29% | viability [4] 105% | viability [5] 96.2% | inhibition [6] 2.04% | RAM network inhibition [7] -0.64%

— PubChem BioAssay
